Results published in paper PMC4515944 (Planta medica, 2015).
Converted amounts (≈) assume the structure as drawn. Where two headings read alike, the source gives them in different places. Blank lines part the entries; values can stand above or below the compound they belong to.

What was measured:
[1] = target: Collagenase type V from Clostridium histolyticum; assay: Collagenase inhibition assay; format: biochemical; settings: for IC50: incubation 37°C 10 min, reaction monitored 30 min; for inhibition rate: initial concentration 50 μg/mL
How it was run: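 Clostridium histolyticum collagenase (100 μg/mL initial) in 10 mM Tris-HCl pH 7.3 preincubated 10 min with test compound (1% DMSO final). MCA-Pro-Leu-Ala-Nva-DNP-Dap-Ala-Arg-NH2 (55.55 μg/mL initial) then added. Fluorescence ex 320/em 400 nm read at endpoint, or every 5 min over 30 min for AUC. Serial dilutions in triplicate, blank per concentration, % inhibition versus buffer control. Km by Lineweaver-Burk, substrate 4.17–166.67 μg/mL initial.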

collagenase = settings: cited from earlier work

IC50 ([1]; final concentration): 42.86 µg/mL | IC50 ([1]; mean ± SD (n=3)): 238 ± 3.4 µM
Compound: c1cnc2c(c1)ccc1cccnc12 [1,10-phenanthroline]
IC50 described in literature (collagenase; ref [16]): 70.4 µg/mL (≈ 391 µM)

Compound: O=C(O[C@@H]1Cc2c(O)cc(O)cc2O[C@@H]1c1cc(O)c(O)c(O)c1)c1cc(O)c(O)c(O)c1 [epigallocatechingallate]
IC50 (collagenase; ref [15]): 114 µg/mL (≈ 249 µM)

IC50 ([1]; final concentration): 38.82 µg/mL | IC50 ([1]; mean ± SD (n=3)): 159 ± 3.2 µM
Compound: COC1=C(NCC(=O)O)CC(O)(CO)CC1=N (stereo not shown) [palythine]

IC50, kinetic reading mode (AUC) ([1]; AUC 0-30 min, n=3): 11.95 μg/mL ± 1.28 | IC50, endpoint reading mode ([1]; endpoint reading at 30 min, n=3): 11.07 μg/mL ± 0.95 | IC50 ([1]; mean ± SD (n=3)): 18.8 ± 1.6 µM | inhibition rate ([1]; reaction temperature 30°C): 53.4% | inhibition rate ([1]; reaction temperature 37°C): 53.4% | inhibition rate ([1]; room temperature (RT)): 49.1%
Compound: CC(C)C[C@H](NP(=O)(O)O[C@@H]1O[C@@H](C)[C@H](O)[C@@H](O)[C@H]1O)C(=O)N[C@@H](Cc1c[nH]c2ccccc12)C(=O)O [phosphoramidon]

IC50 ([1]; final concentration): 37.73 µg/mL | IC50 ([1]; mean ± SD (n=3)): 106 ± 2.3 µM
Compound: COC1=C(NCC(=O)O)CC(O)(CO)CC1=N[C@H](C(=O)O)[C@@H](C)O (stereo partly shown) [porphyra]

IC50 ([1]; final concentration): 34.42 µg/mL | IC50 ([1]; mean ± SD (n=3)): 104 ± 3.7 µM
Compound: COC1=C(NCC(=O)O)C[C@@](O)(CO)C/C1=N\[C@@H](CO)C(=O)O [shinorine]

Compound: MCA-Pro-Leu-Ala-Nva-DNP-Dap-Ala-Arg-NH2 [MMP-2 fluorogenic substrate]
maximum velocity (Vmax) ([1]; Lineweaver Burk plot, enzyme 100 μg/mL (initial)): 212.76 µmol/min | Km ([1]; read-out: Km (final), Lineweaver Burk plot, final concentration): 12.9 µM | Km ([1]; read-out: Michaelis Menten constant (Km), Lineweaver Burk plot, enzyme 100 μg/mL (initial), initial substrate concentration): 51.7 µM
